Measurements: ChEMBL document CHEMBL4350961, “Discovery of Pyrrolo[3,2- d]pyrimidin-4-one Derivatives as a New Class of Potent and Cell-Active Inhibitors of P300/CBP-Associated Factor Bromodomain” (J Med Chem, 2019)
Activity calls are given as the source filed them.

Key:
[1] = biological target: Serine/threonine-protein kinase WNK4 (Homo sapiens) (UniProt Q96J92); assay: Inhibition of human WNK4 using myelin basic protein as substrate measured after 120 mins in presence of [gamma33P]ATP by scintillation counting method
[2] = test system: Mitogen-activated protein kinase 14 (Homo sapiens), Q16539 [T106M]; assay: Inhibition of recombinant full-length human SAPK2a T106M mutant at 10 uM using myelin basic protein as substrate measured after 40 mins in presence of [gamma33P]ATP by scintillation counting method
[3] = biological target: Tyrosine-protein kinase ABL1 (Homo sapiens) (UniProt P00519); assay: Inhibition of recombinant human ABL (27 to end residues) at 10 uM using EAIYAAPFAKKK as substrate measured after 40 mins in presence of [gamma33P]ATP by scintillation counting method
[4] = test system: Hepatocyte growth factor receptor (Homo sapiens), P08581 [Y1230D]; assay: Inhibition of recombinant human MET A1209G/V1290L/Y1248D mutant (974 to end residues) at 10 uM using KKKGQEEEYVFIE as substrate measured after 40 mins in presence of [gamma33P]ATP by scintillation counting method
[5] = test system: Serine/threonine-protein kinase N1 (Homo sapiens), Q16512 [V901I]; assay: Inhibition of human PRK1 V901I mutant (498 to end residues) using KKLNRTLSFAEPG as substrate measured after 40 mins in presence of [gamma33P]ATP by scintillation counting method
In short: (§1)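 Kinase panel of 422 kinases screened by Eurofins KinaseProfiler at a single test-compound concentration of 10 µM.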

[6] = test system: PI3-kinase p110-alpha/p85-alpha (Homo sapiens), P27986+P42336 [E542K]; assay: Inhibition of recombinant full-length mouse PI3K p110alpha/p85alpha E542K mutant at 10 uM using phosphatidylinositol-4, 5-bisphosphate as substrate measured after 40 mins by HTRF assay; assay type: protein-complex assay
[7] = biological target: Dual specificity tyrosine-phosphorylation-regulated kinase 1B (Homo sapiens) (UniProt Q9Y463); assay: Inhibition of recombinant full-length human DYRK1B at 10 uM using RRRFRPASPLRGPPK as substrate measured after 40 mins in presence of [gamma33P]ATP by scintillation counting method
[8] = biological target: Death-associated protein kinase 2 (Homo sapiens) (UniProt Q9UIK4); assay: Inhibition of recombinant full-length human DAPK2 at 10 uM using calmodulin as substrate measured after 40 mins in presence of [gamma33P]ATP by scintillation counting method
[9] = biological target: Serine/threonine-protein kinase pim-3 (Homo sapiens) (UniProt Q86V86); assay: Inhibition of recombinant human Pim3 (2 to end residues) at 10 uM using RSRHSSYPAGT as substrate measured after 40 mins in presence of [gamma33P]ATP by scintillation counting method
[10] = biological target: Calcium/calmodulin-dependent protein kinase kinase 1 (Homo sapiens) (UniProt Q8N5S9); assay: Inhibition of recombinant full-length human CAMKk1 at 10 uM using calmodulin as substrate measured after 40 mins in presence of [gamma33P]ATP by scintillation counting method
[11] = test system: Ribosomal protein S6 kinase beta-1 (Homo sapiens), P23443 [T412E]; assay: Inhibition of recombinant human p70S6K T412E mutant (1 to 421 residues) at 10 uM using KKRNRTLTV as substrate measured after 40 mins in presence of [gamma33P]ATP by scintillation counting method
[12] = biological target: Ribosomal protein S6 kinase alpha-2 (Homo sapiens) (UniProt Q15349); assay: Inhibition of recombinant full-length human Rsk3 at 10 uM using KKKNRTLSVA as substrate measured after 40 mins in presence of [gamma33P]ATP by scintillation counting method
[13] = biological target: Protein kinase C delta type (Homo sapiens) (UniProt Q05655); assay: Inhibition of recombinant human PKCdelta (2 to end residues) at 10 uM using ERMRPRKRQGSVRRRV as substrate measured after 40 mins in presence of [gamma33P]ATP by scintillation counting method
[14] = biological target: Tyrosine-protein kinase BTK (Homo sapiens) (UniProt Q06187); assay: Inhibition of full-length recombinant human BTK at 10 uM using KVEKIGEGTYGVVYK as substrate measured after 40 mins in presence of [gamma33P]ATP by scintillation counting method; in short: as §1
[15] = biological target: Dual specificity protein kinase CLK3 (Homo sapiens) (UniProt P49761); assay: Inhibition of recombinant full-length human CLK3 at 10 uM using ERMRPRKRQGSVRRRV as substrate measured after 40 mins in presence of [gamma33P]ATP by scintillation counting method
[16] = biological target: Misshapen-like kinase 1 (Homo sapiens) (UniProt Q8N4C8); assay: Inhibition of recombinant human MINK (1 to 310 residues) at 10 uM using myelin basic protein as substrate measured after 40 mins in presence of [gamma33P]ATP by scintillation counting method
[17] = biological target: Serine/threonine-protein kinase/endoribonuclease IRE1 (Homo sapiens) (UniProt O75460); assay: Inhibition of recombinant human IRE1 (465 to end residues) at 10 uM using myelin basic protein as substrate measured after 40 mins in presence of [gamma33P]ATP by scintillation counting method
[18] = biological target: SWI/SNF-related matrix-associated actin-dependent regulator of chromatin subfamily A member 4 (Homo sapiens) (UniProt P51532); assay: Binding affinity to human partial length SMARCA4 (A1448 to S1575 residues) expressed in bacterial expression system at 1 uM by BROMOscan assay
In short: (§2)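 BROMOscan bromodomain cross-screen run by an outside service, compound at 1 µM against 32 recombinant bromodomains. Binding given as percent of control.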

[19] = biological target: Bromodomain-containing protein 4 (Homo sapiens) (UniProt O60885); assay: Binding affinity to human partial length BRD4 bromodomain 1 long isoform (N44 to E168 residues) expressed in bacterial expression system at 1 uM by BROMOscan assay; in short: as §2
[20] = biological target: Serine/threonine-protein kinase SIK2 (Homo sapiens) (UniProt Q9H0K1); assay: Inhibition of human SIK2 (1 to 276 residues) using KKKVSRSGLYRSPSMPENLNRPR as substrate measured after 40 mins in presence of [gamma33P]ATP by scintillation counting method; in short: as §1
[21] = biological target: Dual specificity protein kinase CLK1 (Homo sapiens) (UniProt P49759); assay: Inhibition of recombinant human CLK1 (130 to end residues) at 10 uM using ERMRPRKRQGSVRRRV as substrate measured after 40 mins in presence of [gamma33P]ATP by scintillation counting method
[22] = biological target: Serine/threonine-protein kinase NLK (Homo sapiens) (UniProt Q9UBE8); assay: Inhibition of recombinant human NLK (121 to end residues) at 10 uM using myelin basic protein as substrate measured after 40 mins in presence of [gamma33P]ATP by scintillation counting method
[23] = biological target: Dual specificity tyrosine-phosphorylation-regulated kinase 1A (Homo sapiens) (UniProt Q13627); assay: Inhibition of recombinant full-length human DYRK1A at 10 uM using RRRFRPASPLRGPPK as substrate measured after 40 mins in presence of [gamma33P]ATP by scintillation counting method

Chain of Ribosomal protein S6 kinase alpha-2 (Homo sapiens) (Q15349 whole entry): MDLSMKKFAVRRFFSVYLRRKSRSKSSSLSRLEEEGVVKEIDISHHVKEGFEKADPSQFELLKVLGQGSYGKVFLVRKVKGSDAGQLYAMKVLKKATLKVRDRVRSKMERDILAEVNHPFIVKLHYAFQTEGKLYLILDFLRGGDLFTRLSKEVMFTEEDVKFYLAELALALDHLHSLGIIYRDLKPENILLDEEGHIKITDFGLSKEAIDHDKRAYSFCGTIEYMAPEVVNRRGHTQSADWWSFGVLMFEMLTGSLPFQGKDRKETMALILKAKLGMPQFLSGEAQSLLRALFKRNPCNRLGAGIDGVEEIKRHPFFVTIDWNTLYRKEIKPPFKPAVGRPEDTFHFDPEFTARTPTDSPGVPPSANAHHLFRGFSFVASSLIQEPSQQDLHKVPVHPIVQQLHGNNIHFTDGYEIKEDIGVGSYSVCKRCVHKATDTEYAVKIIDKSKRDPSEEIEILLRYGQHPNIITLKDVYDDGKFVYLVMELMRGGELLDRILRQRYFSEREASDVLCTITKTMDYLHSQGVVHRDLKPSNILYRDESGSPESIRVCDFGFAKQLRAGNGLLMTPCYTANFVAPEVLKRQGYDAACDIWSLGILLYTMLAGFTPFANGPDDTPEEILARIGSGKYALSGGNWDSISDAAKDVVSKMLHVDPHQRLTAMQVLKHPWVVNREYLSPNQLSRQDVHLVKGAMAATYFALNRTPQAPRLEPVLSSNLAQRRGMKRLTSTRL
Chain of Dual specificity protein kinase CLK1 (Homo sapiens) (P49759 whole entry, looked up): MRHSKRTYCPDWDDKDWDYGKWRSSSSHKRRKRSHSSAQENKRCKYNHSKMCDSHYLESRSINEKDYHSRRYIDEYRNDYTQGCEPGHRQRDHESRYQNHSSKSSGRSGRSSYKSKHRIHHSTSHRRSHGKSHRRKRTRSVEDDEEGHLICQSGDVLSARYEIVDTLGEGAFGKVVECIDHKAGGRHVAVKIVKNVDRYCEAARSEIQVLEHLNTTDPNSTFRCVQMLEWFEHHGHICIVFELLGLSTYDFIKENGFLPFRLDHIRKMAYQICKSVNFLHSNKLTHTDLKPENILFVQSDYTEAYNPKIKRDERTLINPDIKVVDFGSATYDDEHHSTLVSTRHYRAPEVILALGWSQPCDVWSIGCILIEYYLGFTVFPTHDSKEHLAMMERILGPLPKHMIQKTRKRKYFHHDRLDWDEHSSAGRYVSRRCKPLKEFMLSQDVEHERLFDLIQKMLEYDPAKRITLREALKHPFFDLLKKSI
Chain of Tyrosine-protein kinase ABL1 (Homo sapiens) (P00519 whole entry): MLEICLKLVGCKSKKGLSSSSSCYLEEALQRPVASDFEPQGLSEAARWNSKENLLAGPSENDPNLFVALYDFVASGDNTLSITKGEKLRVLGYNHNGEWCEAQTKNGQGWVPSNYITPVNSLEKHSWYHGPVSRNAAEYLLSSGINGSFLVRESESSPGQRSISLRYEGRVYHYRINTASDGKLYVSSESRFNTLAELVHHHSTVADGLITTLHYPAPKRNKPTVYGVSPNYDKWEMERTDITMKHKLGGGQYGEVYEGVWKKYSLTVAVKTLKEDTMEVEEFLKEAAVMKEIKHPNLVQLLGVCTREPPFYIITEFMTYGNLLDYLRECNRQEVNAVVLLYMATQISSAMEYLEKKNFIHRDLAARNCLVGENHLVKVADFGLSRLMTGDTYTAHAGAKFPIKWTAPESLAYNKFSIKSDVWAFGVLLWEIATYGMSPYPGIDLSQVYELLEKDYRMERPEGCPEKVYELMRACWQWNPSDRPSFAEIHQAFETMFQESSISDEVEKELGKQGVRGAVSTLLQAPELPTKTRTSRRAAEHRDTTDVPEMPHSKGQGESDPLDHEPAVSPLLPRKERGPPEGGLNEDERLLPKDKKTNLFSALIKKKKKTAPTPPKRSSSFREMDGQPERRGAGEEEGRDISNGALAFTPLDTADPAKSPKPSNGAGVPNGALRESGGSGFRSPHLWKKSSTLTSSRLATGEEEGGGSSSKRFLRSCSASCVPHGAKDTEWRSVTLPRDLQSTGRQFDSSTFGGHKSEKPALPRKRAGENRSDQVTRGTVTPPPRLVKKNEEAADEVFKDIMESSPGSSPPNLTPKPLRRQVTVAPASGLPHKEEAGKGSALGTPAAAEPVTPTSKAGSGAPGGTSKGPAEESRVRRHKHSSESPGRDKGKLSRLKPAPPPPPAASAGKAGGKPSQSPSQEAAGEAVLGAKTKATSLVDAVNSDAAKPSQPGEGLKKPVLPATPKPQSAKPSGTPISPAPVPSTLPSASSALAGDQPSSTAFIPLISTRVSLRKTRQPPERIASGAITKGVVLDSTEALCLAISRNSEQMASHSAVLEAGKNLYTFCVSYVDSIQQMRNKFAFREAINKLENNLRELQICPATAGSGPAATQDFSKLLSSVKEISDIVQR
Chain of Protein kinase C delta type (Homo sapiens) (Q05655 whole entry, looked up): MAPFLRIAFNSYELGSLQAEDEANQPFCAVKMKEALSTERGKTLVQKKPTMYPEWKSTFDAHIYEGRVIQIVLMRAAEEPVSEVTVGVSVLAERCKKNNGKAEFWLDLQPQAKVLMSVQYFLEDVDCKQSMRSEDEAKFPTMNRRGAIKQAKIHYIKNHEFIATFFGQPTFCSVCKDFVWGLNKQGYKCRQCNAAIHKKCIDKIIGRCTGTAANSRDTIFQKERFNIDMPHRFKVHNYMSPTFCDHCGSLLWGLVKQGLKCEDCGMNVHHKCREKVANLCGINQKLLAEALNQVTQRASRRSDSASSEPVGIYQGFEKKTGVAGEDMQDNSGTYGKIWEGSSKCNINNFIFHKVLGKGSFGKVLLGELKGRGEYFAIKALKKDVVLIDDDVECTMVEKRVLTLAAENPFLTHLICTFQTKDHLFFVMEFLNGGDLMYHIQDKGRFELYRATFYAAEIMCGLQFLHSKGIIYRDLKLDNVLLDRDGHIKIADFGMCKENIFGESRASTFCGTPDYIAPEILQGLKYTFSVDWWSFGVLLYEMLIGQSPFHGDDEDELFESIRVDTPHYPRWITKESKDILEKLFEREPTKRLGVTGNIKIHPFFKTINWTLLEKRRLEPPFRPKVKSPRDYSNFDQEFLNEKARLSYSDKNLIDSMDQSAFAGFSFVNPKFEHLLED
Chain of Mitogen-activated protein kinase 14 (Homo sapiens), Q16539 [T106M] (Q16539 whole entry T106M): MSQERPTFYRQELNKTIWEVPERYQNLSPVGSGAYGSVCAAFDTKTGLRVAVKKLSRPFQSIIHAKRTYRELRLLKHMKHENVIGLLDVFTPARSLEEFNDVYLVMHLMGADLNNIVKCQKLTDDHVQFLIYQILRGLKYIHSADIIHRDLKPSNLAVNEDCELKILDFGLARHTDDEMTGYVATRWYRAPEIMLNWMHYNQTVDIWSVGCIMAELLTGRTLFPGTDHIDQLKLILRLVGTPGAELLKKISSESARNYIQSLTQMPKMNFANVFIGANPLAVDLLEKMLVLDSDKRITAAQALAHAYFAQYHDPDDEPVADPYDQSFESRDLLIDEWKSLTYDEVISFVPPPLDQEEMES
Chain of Misshapen-like kinase 1 (Homo sapiens) (Q8N4C8 whole entry, looked up, the tested form may be a part): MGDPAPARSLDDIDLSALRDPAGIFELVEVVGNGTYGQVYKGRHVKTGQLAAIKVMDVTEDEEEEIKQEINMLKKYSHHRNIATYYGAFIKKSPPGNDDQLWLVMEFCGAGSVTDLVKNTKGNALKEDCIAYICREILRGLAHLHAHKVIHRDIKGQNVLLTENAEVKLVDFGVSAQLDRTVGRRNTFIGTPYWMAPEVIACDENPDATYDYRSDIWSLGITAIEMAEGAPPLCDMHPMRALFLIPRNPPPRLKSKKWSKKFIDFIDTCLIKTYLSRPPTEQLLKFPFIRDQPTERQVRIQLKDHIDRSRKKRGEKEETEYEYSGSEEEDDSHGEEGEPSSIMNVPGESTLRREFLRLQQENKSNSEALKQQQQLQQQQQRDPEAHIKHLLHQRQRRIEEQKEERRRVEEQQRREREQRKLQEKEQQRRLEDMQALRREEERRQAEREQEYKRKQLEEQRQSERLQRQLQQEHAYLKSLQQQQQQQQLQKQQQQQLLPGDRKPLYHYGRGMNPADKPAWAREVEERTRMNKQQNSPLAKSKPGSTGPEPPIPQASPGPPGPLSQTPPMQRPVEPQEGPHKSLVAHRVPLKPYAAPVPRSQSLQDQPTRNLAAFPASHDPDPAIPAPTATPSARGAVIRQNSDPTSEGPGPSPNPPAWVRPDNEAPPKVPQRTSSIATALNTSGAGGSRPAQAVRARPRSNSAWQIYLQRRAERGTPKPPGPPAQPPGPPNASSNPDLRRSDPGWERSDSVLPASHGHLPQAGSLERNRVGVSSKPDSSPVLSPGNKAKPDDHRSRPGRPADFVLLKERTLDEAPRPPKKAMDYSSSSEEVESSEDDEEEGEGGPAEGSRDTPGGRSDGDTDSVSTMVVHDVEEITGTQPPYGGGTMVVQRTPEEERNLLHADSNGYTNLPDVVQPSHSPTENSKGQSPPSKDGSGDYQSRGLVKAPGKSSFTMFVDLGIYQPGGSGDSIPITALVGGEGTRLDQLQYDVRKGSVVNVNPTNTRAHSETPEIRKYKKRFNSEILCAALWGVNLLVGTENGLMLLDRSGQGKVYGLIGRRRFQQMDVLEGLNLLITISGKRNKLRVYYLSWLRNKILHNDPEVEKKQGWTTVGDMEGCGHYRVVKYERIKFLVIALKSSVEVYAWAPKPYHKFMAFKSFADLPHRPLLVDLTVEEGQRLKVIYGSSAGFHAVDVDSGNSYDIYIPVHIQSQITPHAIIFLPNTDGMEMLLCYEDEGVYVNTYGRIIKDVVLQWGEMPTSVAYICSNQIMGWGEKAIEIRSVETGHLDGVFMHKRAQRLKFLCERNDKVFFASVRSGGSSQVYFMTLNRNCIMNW

CN1C[C@H](Nc2nc3cc[nH]c3c(=O)n2C)C[C@H](c2ccc3c(c2)OCCO3)C1
inactive: inhibition [1] | inhibition [2] | inhibition [3] | inhibition [4] | inhibition [5] | inhibition [6] | inhibition [7] | inhibition [8] | inhibition [9] | inhibition [10] | inhibition [11] | inhibition [12] | inhibition [13] | inhibition [14] | inhibition [15] | inhibition [16] | inhibition [17] | Activity [18] | Activity [19] | inhibition [20] | inhibition [21] | inhibition [22] | inhibition [23]
